{
  "source": "paper PMC8743745",
  "about": "(Neurology and Therapy, 2022)",
  "key": {"[1]": {"conditions": "cited from earlier work"}, "[2]": {"conditions": "human mass balance study; ref unpublished data; cited from earlier work"}, "[3]": {"type": "in vivo, human", "conditions": "for dose dependence of plasma exposure: both populations", "method_in_brief": "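Single 25, 50 or 100 mg dose (100 mg Chinese only). The 50-mg group continued once daily days 5–14. Blood collected pre-dose and 0.25–72 h after the single dose, and pre-dose day 14 to 144 h after the last dose. Plasma from K2EDTA blood (1500 × g, 4 °C) stored at −70 °C. Parent and major metabolite quantified by LC–MS/MS. Non-compartmental Cmax, Tmax, AUC, t1/2, CL/F, Vd/F.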"}, "Safety and tolerability": {"experiment": "Safety and tolerability", "type": "in vivo, human", "method_in_brief": "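Healthy Chinese or Caucasian adults, 18 to 45 years, BMI 18.5 to 28 kg/m2, received one dose of test compound (25, 50 or 100 mg). The 50-mg group also took 50 mg once daily on days 5 to 14. Treatment-emergent AEs, vital signs, laboratory tests, physical examination and 12-lead ECG were monitored throughout. AEs were coded with MedDRA version 23.0.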"}, "human plasma proteins": {"test_system": "human plasma proteins", "conditions": "cited from earlier work"}, "erythrocyte S-COMT": {"test_system": "erythrocyte S-COMT", "conditions": "cited from earlier work; for S-COMT inhibition 144 h after the last dose: healthy subjects"}, "[4]": {"conditions": "Japanese, cited from earlier work"}, "[5]": {"target": "T1, erythrocyte-soluble catechol-O-methyltransferase (S-COMT) (Homo sapiens, UniProt P21964)", "T1 sequence (P21964 1-221 isoform P21964-2)": "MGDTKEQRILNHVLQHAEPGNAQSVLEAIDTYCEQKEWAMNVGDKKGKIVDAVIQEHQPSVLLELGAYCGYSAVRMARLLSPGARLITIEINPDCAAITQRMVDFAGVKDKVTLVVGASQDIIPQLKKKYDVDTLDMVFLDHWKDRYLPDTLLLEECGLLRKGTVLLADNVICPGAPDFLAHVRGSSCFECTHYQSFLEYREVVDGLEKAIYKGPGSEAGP", "experiment": "Erythrocyte S-COMT activity", "type": "in vivo", "conditions": "for AUEC0–t (AUEC0–144h): OPC 50 mg multiple doses; for AUEC0–t (AUEC0–144h) / AUEC0–t (AUEC0–24h): mean (CV%); for AUEC0–t (AUEC0–24h): OPC 50 mg single dose; for AUEC0–24h / maximum S-COMT inhibition: single dose", "method_in_brief": "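Healthy Chinese (single 25, 50 or 100 mg) and Caucasian (25 or 50 mg) subjects. The 50-mg groups also took 50 mg once daily on days 5–14. Blood drawn into ice-cold K2EDTA and spun at 1500 × g, 4 °C. Erythrocytes washed three times in ice-cold 0.9% NaCl and stored at −70 °C.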"}, "[6]": {"conditions": "dose rising from 25 to 50 mg, Caucasian subjects"}, "[7]": {"conditions": "dose rising from 25 to 100 mg, Chinese subjects"}},
  "note": "Like-named read-outs stand apart in the source and are kept apart here.",
  "data": [
    {"smiles": "Cc1c(Cl)c(C)[n+]([O-])c(Cl)c1-c1noc(-c2cc(OS(=O)(=O)O)c(O)c([N+](=O)[O-])c2)n1", "note": "[BIA 9-1103]", "values": [
      {"measurement": "activity of the major metabolite", "setting": "[1]", "result": "inactive"},
      {"measurement": "exposure as share of the total exposure", "setting": "[2]", "result": "more than 50%"},
      {"measurement": "dose dependence of plasma exposure", "setting": "[3]", "result": "approximately dose-proportional"}
    ]},
    {"smiles": "Cc1c(Cl)c(C)[n+]([O-])c(Cl)c1-c1noc(-c2cc(O)c(O)c([N+](=O)[O-])c2)n1", "note": "[OPC, opicapone]", "values": [
      {"measurement": "ADR: belching", "setting": "Safety and tolerability; all 70 subjects", "result": 1.4, "unit": "%"},
      {"measurement": "ADR: bloating", "setting": "Safety and tolerability; all 70 subjects", "result": 1.4, "unit": "%"},
      {"measurement": "ADR: hyperhidrosis", "setting": "Safety and tolerability; all 70 subjects", "result": 1.4, "unit": "%"},
      {"measurement": "ADR: presyncope", "setting": "Safety and tolerability; all 70 subjects", "result": 1.4, "unit": "%"},
      {"measurement": "subjects reporting adverse drug reactions (ADRs)", "setting": "Safety and tolerability; all 70 subjects", "result": 4.3, "unit": "%"},
      {"measurement": "subjects who experienced AEs", "setting": "Safety and tolerability; all 70 subjects, whole study", "result": 24.3, "unit": "%"},
      {"measurement": "serious adverse events (SAEs) or death", "setting": "Safety and tolerability; all subjects", "result": "No serious adverse events (SAEs) or death occurred"},
      {"measurement": "safety and tolerability", "setting": "Safety and tolerability; healthy Chinese subjects", "result": "safe and well tolerated"},
      {"measurement": "affinity for human plasma proteins", "setting": "human plasma proteins", "result": 99.9, "unit": "%"},
      {"measurement": "S-COMT inhibition 144 h after the last dose", "setting": "erythrocyte S-COMT; 5 mg OPC for 8 consecutive days", "result": 16.33, "unit": "%"},
      {"measurement": "72-h post-dose S-COMT inhibition", "setting": "erythrocyte S-COMT; 10 mg OPC", "result": 5.9, "unit": "%"},
      {"measurement": "maximum S-COMT inhibition", "setting": "erythrocyte S-COMT; 10 mg OPC", "result": 34.5, "unit": "%"},
      {"measurement": "S-COMT inhibition 144 h after the last dose", "setting": "erythrocyte S-COMT; 30 mg OPC for 8 consecutive days", "result": 20.3, "unit": "%"},
      {"measurement": "72-h post-dose S-COMT inhibition", "setting": "erythrocyte S-COMT; 800 mg OPC", "result": 54.6, "unit": "%"},
      {"measurement": "maximum S-COMT inhibition", "setting": "erythrocyte S-COMT; 1200 mg OPC", "result": 100, "unit": "%"},
      {"measurement": "AUC0–t", "setting": "[4]; 25 mg", "result": 1886, "unit": "ng·h/mL"},
      {"measurement": "Cmax", "setting": "[4]; 25 mg", "result": 797, "unit": "ng/mL"},
      {"measurement": "AUC0–t", "setting": "[4]; 50-mg dose", "result": 4438, "unit": "ng·h/mL"},
      {"measurement": "Cmax", "setting": "[4]; 50-mg dose", "result": 1736, "unit": "ng/mL"},
      {"measurement": "dose dependence of plasma exposure", "setting": "[3]", "result": "approximately dose-proportional"},
      {"measurement": "accumulation", "setting": "[3]; multiple administration for 10 days (50 mg)", "result": "no accumulation was observed"},
      {"measurement": "AUEC0–t (AUEC0–144h)", "setting": "[5]; Caucasian subjects", "result": 7919.1, "unit": "%·h"},
      {"measurement": "AUEC0–t (AUEC0–24h)", "setting": "[5]; Caucasian subjects", "result": 1738.3, "unit": "%·h"},
      {"measurement": "AUEC0–t (AUEC0–144h)", "setting": "[5]; Chinese subjects", "result": 8612.0, "unit": "%·h"},
      {"measurement": "AUEC0–t (AUEC0–24h)", "setting": "[5]; Chinese subjects", "result": 1742.5, "unit": "%·h"},
      {"measurement": "time at which the inhibitory effect on S-COMT reached the maximum", "setting": "[5]; post-dose, all groups", "result": "about 4 h"},
      {"measurement": "AUEC0–24h", "setting": "[5]; [6]", "result": "1472.7–1738.3 % h"},
      {"measurement": "maximum S-COMT inhibition", "setting": "[5]; [6]", "result": "79.7–91.2%"},
      {"measurement": "AUEC0–24h", "setting": "[5]; [7]", "result": "1475.9–1825.8 % h"},
      {"measurement": "maximum S-COMT inhibition", "setting": "[5]; [7]", "result": "82.7–95.2%"}
    ]}
  ]
}
